Measurements as given in ChEMBL document CHEMBL4396881, “Improved Th17 Selectivity of α-Galactosylceramide via Noncovalent Interactions with Diether Moiety” (ACS Med Chem Lett, 2019).
Calls of active or inactive are those of the source.

Assays:
Format in all cases: functional
Mus musculus [1] = organism: Mus musculus; test: Stimulation of cytokine secretion in C57BL/6 mouse HMNCs assessed as increase in IL-2 secretion at 25 nM measured after 24 hrs by ELISA
Outline: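 Mouse hepatic mononuclear cells were exposed to the α-GalCer analogues. IL-2 secretion was read 24 h after treatment. Results were expressed as relative activity, mean ± SEM, from n = 3 biological replicates.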

Mus musculus [2] = organism: Mus musculus; test: Stimulation of cytokine secretion in C57BL/6 mouse HMNCs assessed as increase in IFN gamma secretion at 25 nM measured after 72 hrs by ELISA
Mus musculus [3] = organism: Mus musculus; test: Stimulation of cytokine secretion in C57BL/6 mouse HMNCs assessed as increase in IL-17 secretion at 25 nM measured after 72 hrs by ELISA
Mus musculus [4] = organism: Mus musculus; test: Stimulation of cytokine secretion in C57BL/6 mouse HMNCs assessed as increase in IL-4 secretion at 25 nM measured after 72 hrs by ELISA
Mus musculus [5] = organism: Mus musculus; test: Stimulation of cytokine secretion in C57BL/6 mouse HMNCs assessed as increase in IL-17 secretion measured after 72 hrs by ELISA
Mus musculus [6] = organism: Mus musculus; test: Stimulation of cytokine secretion in C57BL/6 mouse HMNCs assessed as increase in IL-17 secretion at 5 to 125 nM measured after 72 hrs by ELISA
Mus musculus [7] = organism: Mus musculus; test: Antiinflammatory activity in C57BL/6 mouse HMNCs assessed as reduction in IL-17 secretion at 5 to 125 nM

Measured: Activity

CCCCCCCCCCCCCC[C@@H](O)[C@@H](O)[C@H](CO[C@H]1O[C@H](CO)[C@H](O)[C@H](O)[C@H]1O)NC(=O)CCCCCCCCCCCOCCCCCCCCCOCCC
active: Mus musculus [1] | Mus musculus [2] | Mus musculus [3] | Mus musculus [4]

CCCCCCCCCCCCCC[C@@H](O)[C@@H](O)[C@H](CO[C@H]1O[C@H](CO)[C@H](O)[C@H](O)[C@H]1O)NC(=O)CCCCCCCCCCCCCCOCCCCCCOCCC
active: Mus musculus [1] | Mus musculus [2] | Mus musculus [3] | Mus musculus [4]

CCCCCCCCCCCCCC[C@@H](O)[C@@H](O)[C@H](CO[C@H]1O[C@H](CO)[C@H](O)[C@H](O)[C@H]1O)NC(=O)CCCCCCCCCCCCOCCCCCCCCCOCC
active: Mus musculus [1] | Mus musculus [2] | Mus musculus [5] Dose-dependent effect | Mus musculus [3] | Mus musculus [4]

CCCCCCCCCCCCCCCCCCCCCCCCCC(=O)N[C@@H](CO[C@H]1O[C@H](CO)[C@H](O)[C@H](O)[C@H]1O)[C@H](O)[C@H](O)CCCCCCCCCCCCCC
active: Mus musculus [2] | Mus musculus [4]

CCCCCCCCCCCCCC[C@@H](O)[C@@H](O)[C@H](CO[C@H]1O[C@H](CO)[C@H](O)[C@H](O)[C@H]1O)NC(=O)CCCCCCCCCCCCCCCCOCCCCOCCC
active: Mus musculus [1] | Mus musculus [2] | Mus musculus [6] | Mus musculus [3] | Mus musculus [7] | Mus musculus [4]

CCCCCCCCCCCCCC[C@@H](O)[C@@H](O)[C@H](CO[C@H]1O[C@H](CO)[C@H](O)[C@H](O)[C@H]1O)NC(=O)CCCCCCCCCCCCCCCCOCCCCCOCC
active: Mus musculus [1] | Mus musculus [2] | Mus musculus [3] | Mus musculus [4]

CCCCCCCCCCCCCC[C@@H](O)[C@@H](O)[C@H](CO[C@H]1O[C@H](CO)[C@H](O)[C@H](O)[C@H]1O)NC(=O)CCCCCCCCCCCCOCCCCCCCCOCCC
active: Mus musculus [1] | Mus musculus [2] | Mus musculus [3] | Mus musculus [4]

CCCCCCCCCCCCCC[C@@H](O)[C@@H](O)[C@H](CO[C@H]1O[C@H](CO)[C@H](O)[C@H](O)[C@H]1O)NC(=O)CCCCCCCCCCCCCCOCCCCCCCOCC
active: Mus musculus [1] | Mus musculus [2] | Mus musculus [3] | Mus musculus [4]

CCCCCCCCCCCCCC[C@@H](O)[C@@H](O)[C@H](CO[C@H]1O[C@H](CO)[C@H](O)[C@H](O)[C@H]1O)NC(=O)CCCCCCCCCCCOCCCCCCCCCCOCC
active: Mus musculus [1] | Mus musculus [2] | Mus musculus [5] Dose-dependent effect | Mus musculus [3] | Mus musculus [4]
